These results are taken from ChEMBL document CHEMBL1133896, “Structure-activity study and analgesic efficacy of amino acid derivatives as N-type calcium channel blockers” (Bioorg Med Chem Lett, 2001).

Assay [1] is described as follows: In vitro inhibition against L-type calcium influx in mouse pituitary tumor derived cells (AtT-20). The assay is classed as functional. The settings on record: AtT20.
The target in assay [2] is T1, Voltage-dependent N-type calcium channel subunit alpha-1B (Homo sapiens, UniProt Q00975). Kind of assay: In vitro inhibition against N-type calcium influx in IMR-32 cells. The assay is classed as functional, cell-based.
Target sequence in this assay (Q00975 whole entry): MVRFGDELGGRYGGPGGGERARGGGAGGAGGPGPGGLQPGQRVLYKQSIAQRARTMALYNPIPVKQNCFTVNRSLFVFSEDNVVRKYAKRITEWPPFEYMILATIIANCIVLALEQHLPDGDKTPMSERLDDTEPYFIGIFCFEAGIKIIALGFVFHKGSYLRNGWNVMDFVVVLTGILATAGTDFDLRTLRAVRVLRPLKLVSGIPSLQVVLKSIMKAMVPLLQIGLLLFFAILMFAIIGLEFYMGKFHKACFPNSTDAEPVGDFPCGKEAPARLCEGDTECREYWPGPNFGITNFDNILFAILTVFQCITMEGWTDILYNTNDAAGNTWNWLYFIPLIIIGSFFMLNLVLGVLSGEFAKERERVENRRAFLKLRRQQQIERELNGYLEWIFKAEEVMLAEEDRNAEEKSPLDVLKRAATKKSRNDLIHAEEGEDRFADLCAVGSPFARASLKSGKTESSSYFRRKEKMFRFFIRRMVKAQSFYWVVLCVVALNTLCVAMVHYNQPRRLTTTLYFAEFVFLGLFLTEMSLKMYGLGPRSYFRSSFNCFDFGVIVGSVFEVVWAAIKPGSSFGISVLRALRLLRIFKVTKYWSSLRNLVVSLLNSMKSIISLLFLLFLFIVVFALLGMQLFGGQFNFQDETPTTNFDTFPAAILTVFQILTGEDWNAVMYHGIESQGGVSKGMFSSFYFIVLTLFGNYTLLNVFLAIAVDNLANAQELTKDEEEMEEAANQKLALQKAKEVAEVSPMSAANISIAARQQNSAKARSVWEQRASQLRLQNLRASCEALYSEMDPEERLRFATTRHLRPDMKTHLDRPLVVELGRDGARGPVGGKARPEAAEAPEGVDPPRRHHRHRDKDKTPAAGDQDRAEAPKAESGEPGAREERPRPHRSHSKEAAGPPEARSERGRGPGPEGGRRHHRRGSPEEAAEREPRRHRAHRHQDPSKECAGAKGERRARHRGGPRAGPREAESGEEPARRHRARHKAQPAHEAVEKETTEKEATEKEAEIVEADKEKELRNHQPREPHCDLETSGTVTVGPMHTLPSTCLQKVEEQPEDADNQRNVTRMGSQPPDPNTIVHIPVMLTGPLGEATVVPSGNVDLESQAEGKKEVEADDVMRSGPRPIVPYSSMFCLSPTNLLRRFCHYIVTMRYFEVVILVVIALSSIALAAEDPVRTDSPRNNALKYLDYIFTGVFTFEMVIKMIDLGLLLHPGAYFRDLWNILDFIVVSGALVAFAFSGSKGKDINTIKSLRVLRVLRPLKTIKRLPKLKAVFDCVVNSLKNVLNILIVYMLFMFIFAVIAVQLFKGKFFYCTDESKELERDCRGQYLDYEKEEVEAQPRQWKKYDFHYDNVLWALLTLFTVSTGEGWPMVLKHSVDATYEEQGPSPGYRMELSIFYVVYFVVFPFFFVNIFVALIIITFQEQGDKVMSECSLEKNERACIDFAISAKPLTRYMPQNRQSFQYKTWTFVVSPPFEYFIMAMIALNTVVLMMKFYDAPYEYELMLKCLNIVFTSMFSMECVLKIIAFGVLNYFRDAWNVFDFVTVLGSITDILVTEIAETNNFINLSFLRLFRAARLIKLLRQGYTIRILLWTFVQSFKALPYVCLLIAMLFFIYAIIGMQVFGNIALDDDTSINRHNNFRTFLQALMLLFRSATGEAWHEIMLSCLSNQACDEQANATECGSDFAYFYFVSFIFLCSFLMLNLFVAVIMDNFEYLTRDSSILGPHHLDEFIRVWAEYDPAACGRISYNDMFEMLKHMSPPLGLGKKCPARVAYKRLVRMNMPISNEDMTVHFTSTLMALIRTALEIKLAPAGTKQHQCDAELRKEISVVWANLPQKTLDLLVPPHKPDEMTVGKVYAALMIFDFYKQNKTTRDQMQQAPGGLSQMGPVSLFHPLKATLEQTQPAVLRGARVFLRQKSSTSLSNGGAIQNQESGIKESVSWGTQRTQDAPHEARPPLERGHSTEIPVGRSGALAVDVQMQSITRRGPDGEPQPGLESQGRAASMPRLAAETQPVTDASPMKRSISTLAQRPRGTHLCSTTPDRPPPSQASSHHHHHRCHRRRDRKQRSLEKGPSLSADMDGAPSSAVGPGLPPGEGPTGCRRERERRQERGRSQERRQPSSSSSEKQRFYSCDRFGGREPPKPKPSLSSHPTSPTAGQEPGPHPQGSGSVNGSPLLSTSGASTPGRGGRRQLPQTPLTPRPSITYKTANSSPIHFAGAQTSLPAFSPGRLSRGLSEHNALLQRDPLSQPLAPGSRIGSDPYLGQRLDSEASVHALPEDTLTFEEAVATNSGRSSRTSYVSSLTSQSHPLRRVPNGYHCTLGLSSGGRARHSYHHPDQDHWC
The nature of assay [3]: Selectivity ratio between the L-type to N-type calcium influx. The class given is functional.
Assay [4] deals with T1, Voltage-dependent N-type calcium channel subunit alpha-1B. Briefly: In vitro inhibition of N-type calcium channel current in IMR-32 cells at 10 uM. The assay is classed as functional.
Target sequence in this assay (Q00975 whole entry, looked up): as the sequence (Q00975 whole entry) above
Assay [5] has as its system Rattus norvegicus. Kind of assay: In vivo analgesic efficacy in the rat formalin induced pain model at 3 nmol/rat intrathecal dose. The assay is classed as functional. Put shortly:
(§1)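 Rat formalin test. The read-out was paw flinching during the persistent nociceptive phase, expressed as % inhibition, n=3. Blood pressure and neurological behavior were also observed.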

Assay [6] has as its system Rattus norvegicus. Kind of assay: In vivo analgesic efficacy in rat formalin induced pain model at 100 mg/kg peroral dose. The assay is classed as functional. To be noted: route oral. The essentials:
as §1

For the compound `COc1ccc(COC(=O)[C@H](CC(=O)OC2CCCCCC2)NC(=O)OC(C)(C)C)cc1`, the IC50 stood at 12 µM in assay [1] and 2.6 µM in assay [2]. Also, the Selectivity ratio in assay [3] was determined as 4.6.
On to `CC(C)(C)OC(=O)N[C@@H](CC(=O)OC1CCCC1)C(=O)OCc1ccc(Br)cc1`, for which the values for the IC50 in assay [1] and in assay [2] were 5.3 µM and 3.4 µM, respectively. Further, in assay [3], the Selectivity ratio turned out to be 1.6.
Take `COc1ccc(COC(=O)[C@H](COCC2CCCCC2)NC(=O)OC(C)(C)C)cc1`: the IC50 was found to be 8.4 µM in assay [1] and 1.2 µM in assay [2]. Besides, the Selectivity ratio in assay [3] worked out at 7.
As to `COc1ccc(CNC(=O)[C@H](CSCC2CCCCC2)NC(=O)OC(C)(C)C)cc1`, the IC50 in assay [1] came out at 1.7 µM; in assay [2], 0.61 µM. In assay [4], the inhibition worked out at 66%. The compound further registered an Inhibition with Rattus norvegicus [5] of 36%. The Selectivity ratio in assay [3] came out at 2.8.
The corresponding values for `COc1ccc(CNC(=O)[C@H](COCC2CCCCC2)NC(=O)OC(C)(C)C)cc1` are 3.8 µM, 0.95 µM, 38%, 35% and 4.
As to `COC(=O)C[C@H](NC(=O)OC(C)(C)C)C(=O)OCc1ccc(OC)cc1`, the values for the IC50 in assay [1] and in assay [2] were 14 µM and 26 µM, respectively. Moreover, the Selectivity ratio in assay [3] stood at 0.5.
Take `COc1ccc(COC(=O)[C@H](CC(=O)OC2CCCCC2)NC(=O)OC(C)(C)C)cc1`: the figures for the IC50 in assay [1] and in assay [2] were 16 µM and 2.3 µM, respectively. The Selectivity ratio in assay [3] is 7.
Consider `COc1ccc(COC(=O)[C@H](CC(=O)OC2CCCC2)NC(=O)OC(C)(C)C)cc1`, for which the IC50 was found to be 15 µM in assay [1] and 3.4 µM in assay [2]. Besides, the inhibition in assay [4] amounted to 34%. For the same compound, the Inhibition in the assay on Rattus norvegicus [5] is recorded as 31%. Moreover, in assay [3], the Selectivity ratio came to 4.4.
For the compound `COc1ccc(CNC(=O)[C@H](CSCC2CCCC2)NC(=O)OC(C)(C)C)cc1`, the IC50 in assay [1] was found to be 3.9 µM; in assay [2], 0.63 µM. Further, the inhibition in assay [4] worked out at 45%. The Inhibition in the assay with Rattus norvegicus [5] was 47%. Besides, in assay [3], the Selectivity ratio amounted to 6.2. This compound also yielded an inhibition in vivo at 100 mg/kg in the assay with Rattus norvegicus [6] of 43%.
As to `COc1cccc(COC(=O)[C@H](CC(=O)OC2CCCC2)NC(=O)OC(C)(C)C)c1`, the half-inhibitory concentration (IC50) in assay [1] was found to be 12 µM; in assay [2], 3.8 µM. For the same compound, the Selectivity ratio in assay [3] stood at 3.2.
Take `COc1ccc(COC(=O)[C@@H](CC(=O)OC2CCCC2)NC(=O)OC(C)(C)C)cc1`: the IC50 amounted to 2.9 µM in assay [1] and 2 µM in assay [2]. The Selectivity ratio in assay [3] amounted to 1.5.
As to `COc1ccc(CN(C)C(=O)[C@H](COCC2CCCCC2)NC(=O)OC(C)(C)C)cc1`, the values for the IC50 in assay [1] and in assay [2] were 1.4 µM and 1.8 µM, respectively. For the same compound, the Selectivity ratio in assay [3] stood at 0.8.
As to `COc1ccc(CNC(=O)[C@H](CCOC2CCCCC2)NC(=O)OC(C)(C)C)cc1`, the IC50 in assay [1] stood at 13 µM; in assay [2], 4 µM. Also, the Selectivity ratio in assay [3] came out at 3.3.
`CC(C)(C)OC(=O)N[C@@H](CC(=O)OC1CCCC1)C(=O)OCc1ccc(Cl)cc1`: the IC50 in assay [1] was 16 µM; in assay [2], 3.3 µM. Also, in assay [3], the Selectivity ratio was found to be 4.8.
For `COc1ccc(COC(=O)[C@H](CC(=O)OC2CCC2)NC(=O)OC(C)(C)C)cc1`, in that order: 28 µM, 15 µM and 1.9.
On to `COc1ccc(COC(=O)[C@H](COC(=O)C2CCCCC2)NC(=O)OC(C)(C)C)cc1`, for which the IC50 was 10 µM in assay [1] and 1.6 µM in assay [2]. In addition, the Selectivity ratio in assay [3] is 6.3.
The corresponding values for `COc1ccccc1COC(=O)[C@H](CC(=O)OC1CCCC1)NC(=O)OC(C)(C)C` are 15 µM, 5.4 µM and 2.8.
